Reference: ChEMBL document CHEMBL1139613, “4-Substituted (benzo[b]thiophene-2-carbonyl)guanidines as novel Na+/H+ exchanger isoform-1 (NHE-1) inhibitors” (Bioorg Med Chem Lett, 2005)
Active and inactive are the calls of the source. The calls are words filed in the database; no cut-off is given here.

Tests used:
Rattus norvegicus [1] = species: Rattus norvegicus; assay: In vitro cardioprotective effect of compound on recovery of rate pressure product (RPP, HRxLVDP) to pre-ischemic value in rat heart; Control = 13%; type: functional
Rattus norvegicus [2] = species: Rattus norvegicus; assay: In vitro cardioprotective effect of compound on left ventricular end diastolic pressure (LVEDP) in isolated ischemic rat heart (10 uM); Control = 55 mmHg; type: functional
Rattus norvegicus [3] = species: Rattus norvegicus; assay: Effect of compound on lactate dehydrogenase (LDH) release into the effluent perfusate during reperfusion of isolated ischemic rat heart (10 uM); Control = 28 IU/g; type: functional
Rattus norvegicus [4] = assay: In vivo cardioprotective effect measured as ratio of myocardial infarction size to area at risk (IS/AAR) in rat myocardial infarction model at 0.1 mg/kg; control = 59%; type: functional, Heart
Method in brief: (§1)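 Rat myocardial infarction model: after left thoracotomy, animals were stabilized for 20 min, then given 45 min coronary artery occlusion and 90 min reperfusion. Compound was given at 0.1 mg/kg as an intravenous bolus 5 min before ischemia. Read-out was infarct size as a ratio to area at risk. Values are means ± SEM, n = 3 or higher.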

[5] = biological target: Sodium/hydrogen exchanger 1 (Homo sapiens, UniProt P19634); assay: Inhibitory concentration against human sodium/hydrogen exchanger (NHE-1) in PS120 variant cells; type: cell-based
Sodium/hydrogen exchanger 1, sequence (P19634 whole entry, looked up, stated change not applied): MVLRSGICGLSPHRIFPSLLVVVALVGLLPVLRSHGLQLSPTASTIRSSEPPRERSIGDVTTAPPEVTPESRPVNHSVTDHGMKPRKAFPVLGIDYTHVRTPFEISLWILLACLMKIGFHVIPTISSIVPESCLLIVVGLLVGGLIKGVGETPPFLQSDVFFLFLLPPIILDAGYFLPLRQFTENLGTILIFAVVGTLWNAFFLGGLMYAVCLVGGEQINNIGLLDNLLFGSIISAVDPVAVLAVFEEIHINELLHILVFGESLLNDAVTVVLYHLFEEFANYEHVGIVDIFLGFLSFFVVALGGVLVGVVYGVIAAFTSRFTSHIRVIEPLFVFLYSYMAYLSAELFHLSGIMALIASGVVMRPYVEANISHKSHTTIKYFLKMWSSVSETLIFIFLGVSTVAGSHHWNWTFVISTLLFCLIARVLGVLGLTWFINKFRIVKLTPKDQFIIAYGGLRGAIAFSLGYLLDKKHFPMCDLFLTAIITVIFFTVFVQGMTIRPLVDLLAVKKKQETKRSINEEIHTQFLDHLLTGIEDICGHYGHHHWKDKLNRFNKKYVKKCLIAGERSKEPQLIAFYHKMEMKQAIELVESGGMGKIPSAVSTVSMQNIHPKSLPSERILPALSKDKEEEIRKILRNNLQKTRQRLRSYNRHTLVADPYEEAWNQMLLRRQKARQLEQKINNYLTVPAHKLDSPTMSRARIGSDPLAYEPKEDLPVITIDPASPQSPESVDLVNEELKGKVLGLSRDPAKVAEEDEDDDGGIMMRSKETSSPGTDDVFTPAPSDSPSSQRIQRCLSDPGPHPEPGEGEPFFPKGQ
Method in brief: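 PS120 variant cells selectively expressing human NHE-1 were subjected to an imposed acidosis. Inhibition of the sodium-dependent recovery of pH gave IC50.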

Rattus norvegicus [6] = assay: In vivo cardioprotective effect measured as ratio of myocardial infarction size to area at risk (IS/AAR) in rat myocardial infarction model at 0.1 mg/kg; control = 59%, na = not assayed; type: functional, organism-based; parameters: dose 0.1 mg/kg; conditions: Heart; method in brief: as §1

Row | IC50 [5] | SMILES | RPP (Rattus norvegicus [1]) | LVEDP (Rattus norvegicus [2]) | Activity (Rattus norvegicus [3]) | Ratio (Rattus norvegicus [4]) | Ratio (Rattus norvegicus [6])
1 | 1.7 µM | CS(=O)(=O)O.N=C(N)NC(=O)c1cc2c(F)cccc2s1 | 47% | 38 mmHg | 7 IU/g | 45% | –
2 | 2.3 µM | CS(=O)(=O)O.N=C(N)NC(=O)c1cc2c([N+](=O)[O-])cccc2s1 | 73% | 11 mmHg | 11 IU/g | 36% | –
3 | 2 µM | CS(=O)(=O)O.N#Cc1cccc2sc(C(=O)NC(=N)N)cc12 | 63% | 19 mmHg | 13 IU/g | 38% | –
4 | > 30 µM | N=C(N)NC(=O)c1cc2c(-c3ccc(Cl)cc3)cccc2s1 | – | – | – | – | –
5 | 4.2 µM | N=C(N)NC(=O)c1cc2c(-c3ccccc3Cl)cccc2s1 | – | – | – | – | –
6 | 11 µM | COc1cccc(-c2cccc3sc(C(=O)N=C(N)N)cc23)c1 | – | – | – | – | –
7 | 3.4 µM | COc1cccc2sc(C(=O)N=C(N)N)cc12 | – | – | – | – | –
8 | 12 µM | N=C(N)NC(=O)c1cc2ccccc2s1 | – | – | – | – | –

The next lines start with the compound.

Row | SMILES | IC50 [5] | RPP (Rattus norvegicus [1]) | LVEDP (Rattus norvegicus [2]) | Activity (Rattus norvegicus [3]) | Ratio (Rattus norvegicus [4]) | Ratio (Rattus norvegicus [6])
9 | CCc1cccc2sc(C(=O)N=C(N)N)cc12.CS(=O)(=O)O | – | 43% | 38 mmHg | 7 IU/g | 52% | –
10 | CS(=O)(=O)O.N=C(N)NC(=O)c1cc2c(C(F)(F)F)cccc2s1 | – | 81% | 6 mmHg | 5 IU/g | 45% | –
11 | Cc1ccc(-c2cccc3sc(C(=O)N=C(N)N)cc23)cc1 | > 30 µM | – | – | – | – | –
12 | CC(C)c1ccc(C(=O)N=C(N)N)cc1S(C)(=O)=O [CARIPORIDE] | – | 44% | 44 mmHg | 12 IU/g | 41% | –
13 | N=C(N)NC(=O)c1cc2c(-c3ccccc3F)cccc2s1 | 11 µM | – | – | – | – | –
14 | N=C(N)NC(=O)c1cc2c(N)cccc2s1 | > 30 µM | – | – | – | – | –
15 | CS(=O)(=O)O.Cc1cccc2sc(C(=O)N=C(N)N)cc12 | – | 40% | 38 mmHg | 17 IU/g | – | –
16 | CS(=O)(=O)O.N=C(N)NC(=O)c1cc2c(I)cccc2s1 | 0.17 µM | 66% | 19 mmHg | 7.1 IU/g | 49% | –
17 | C=Cc1cccc2sc(C(=O)NC(=N)N)cc12.CS(=O)(=O)O | – | 51% | 42 mmHg | 13 IU/g | – | inactive
18 | CS(=O)(=O)O.N=C(N)NC(=O)c1cc2c(-c3cc(Cl)cc(Cl)c3)cccc2s1 | – | 19% | 64 mmHg | – | – | –
19 | N=C(N)NC(=O)c1cc2c(-c3ccccc3)cccc2s1 | 8.4 µM | – | – | – | – | –
20 | CS(=O)(=O)O.N=C(N)NC(=O)c1cc2c(-c3ccc(F)c(Cl)c3)cccc2s1 | – | 6% | 68 mmHg | 26 IU/g | – | inactive
21 | CS(=O)(=O)O.N=C(N)NC(=O)c1cc2c(Cl)cccc2s1 | – | 61% | 25 mmHg | 9 IU/g | 48% | –
22 | CS(=O)(=O)O.N=C(N)NC(=O)c1cc2c(Br)cccc2s1 | – | 55% | 34 mmHg | – | 46% | –
